In ChEMBL document CHEMBL4138179, “Design, synthesis and cytotoxic activity of N-Modified oleanolic saponins bearing A glucosamine” (Eur J Med Chem, 2018):

How the values were obtained:
Format in all cases: functional, cell-based
HL-60 = experiment: Cytotoxicity against human HL60 cells assessed as cell growth inhibition after 48 hrs by MTT assay; settings: HL-60, 48 h
Summary of the method: (§1)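 Cells from ATCC; HL-60 grown in IMDM, PC-3 in RPMI 1640, HT29 in DMEM, each with 10% FBS and penicillin/streptomycin, 37 °C, 5% CO2. Cells incubated without or with compound at the indicated concentrations and times. Mitochondrial MTT reduction read at 570 nm on a plate reader. IC50 given as mean ± SD of at least three independent experiments.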

HT-29 = experiment: Cytotoxicity against human HT-29 cells assessed as cell growth inhibition after 48 hrs by MTT assay; settings: HT-29, 48 h; summary of the method: as §1
PC-3 = experiment: Cytotoxicity against human PC3 cells assessed as cell growth inhibition after 48 hrs by MTT assay; settings: PC-3, 48 h; summary of the method: as §1

Work on `CC(=O)N[C@H]1[C@H](O[C@H]2CC[C@]3(C)[C@H]4CC=C5[C@@H]6CC(C)(C)CC[C@]6(C(=O)O)CC[C@@]5(C)[C@]4(C)CC[C@H]3C2(C)C)O[C@H](CO)[C@H](O)[C@@H]1O` yielded an IC50 (HL-60) of 11.6 µM, an IC50 (HT-29) of 23.3 µM and an IC50 (PC-3) of 23.4 µM.

`O=c1[nH]cc(F)c(=O)[nH]1` [FLUOROURACIL] showed an IC50 (HL-60) of over 30 µM, an IC50 (HT-29) of 8.3 µM and an IC50 (PC-3) of over 30 µM.

With `CCCCCC(=O)N[C@H]1[C@H](O[C@H]2CC[C@]3(C)[C@H]4CC=C5[C@@H]6CC(C)(C)CC[C@]6(C(=O)O)CC[C@@]5(C)[C@]4(C)CC[C@H]3C2(C)C)O[C@H](CO)[C@@H](O)[C@@H]1O` the IC50 (HL-60) was 5.82 µM, the IC50 (HT-29) was over 30 µM and the IC50 (PC-3) was over 30 µM.

With `CCCCC(=O)N[C@H]1[C@H](O[C@H]2CC[C@]3(C)[C@H]4CC=C5[C@@H]6CC(C)(C)CC[C@]6(C(=O)O)CC[C@@]5(C)[C@]4(C)CC[C@H]3C2(C)C)O[C@H](CO)[C@@H](O)[C@@H]1O` the IC50 (HL-60) was 10.6 µM, the IC50 (HT-29) was 21.7 µM and the IC50 (PC-3) was 24 µM.

`CCCCCCC(=O)N[C@H]1[C@H](O[C@H]2CC[C@]3(C)[C@H]4CC=C5[C@@H]6CC(C)(C)CC[C@]6(C(=O)O)CC[C@@]5(C)[C@]4(C)CC[C@H]3C2(C)C)O[C@H](CO)[C@H](O)[C@@H]1O` showed an IC50 (HL-60) of 2.69 µM, an IC50 (HT-29) of over 30 µM and an IC50 (PC-3) of over 30 µM.

`CCCCCCCCCCCCCC(=O)N[C@H]1[C@H](O[C@H]2CC[C@]3(C)[C@H]4CC=C5[C@@H]6CC(C)(C)CC[C@]6(C(=O)O)CC[C@@]5(C)[C@]4(C)CC[C@H]3C2(C)C)O[C@H](CO)[C@@H](O)[C@@H]1O` gave an IC50 (HL-60) of 10.7 µM, an IC50 (HT-29) of over 30 µM and an IC50 (PC-3) of over 30 µM.

Work on `CCCCCCOC(=O)N[C@H]1[C@H](O[C@H]2CC[C@]3(C)[C@H]4CC=C5[C@@H]6CC(C)(C)CC[C@]6(C(=O)O)CC[C@@]5(C)[C@]4(C)CC[C@H]3C2(C)C)O[C@H](CO)[C@@H](O)[C@@H]1O` yielded an IC50 (HL-60) of 1.44 µM, an IC50 (HT-29) of 21.4 µM and an IC50 (PC-3) of 13.9 µM.

`CC[C@]1(O)C[C@H]2CN(CCc3c([nH]c4ccccc34)[C@@](C(=O)OC)(c3cc4c(cc3OC)N(C=O)[C@H]3[C@@](O)(C(=O)OC)[C@H](OC(C)=O)[C@]5(CC)C=CCN6CC[C@]43[C@@H]65)C2)C1` [VINCRISTINE] gave an IC50 (HL-60) of 0.0018 µM and an IC50 (PC-3) of over 0.025 µM.

Work on `CCCC(=O)N[C@H]1[C@H](O[C@H]2CC[C@]3(C)[C@H]4CC=C5[C@@H]6CC(C)(C)CC[C@]6(C(=O)O)CC[C@@]5(C)[C@]4(C)CC[C@H]3C2(C)C)O[C@H](CO)[C@@H](O)[C@@H]1O` yielded an IC50 (HL-60) of 2.48 µM, an IC50 (HT-29) of over 30 µM and an IC50 (PC-3) of over 30 µM.

With `CCCCCCCCCC(=O)N[C@H]1[C@H](O[C@H]2CC[C@]3(C)[C@H]4CC=C5[C@@H]6CC(C)(C)CC[C@]6(C(=O)O)CC[C@@]5(C)[C@]4(C)CC[C@H]3C2(C)C)O[C@H](CO)[C@@H](O)[C@@H]1O` the IC50 (HL-60) was 1.4 µM, the IC50 (HT-29) was over 30 µM and the IC50 (PC-3) was over 30 µM.

Compound `CCCCOC(=O)N[C@H]1[C@H](O[C@H]2CC[C@]3(C)[C@H]4CC=C5[C@@H]6CC(C)(C)CC[C@]6(C(=O)O)CC[C@@]5(C)[C@]4(C)CC[C@H]3C2(C)C)O[C@H](CO)[C@@H](O)[C@@H]1O` has an IC50 (HL-60) of 2.23 µM, an IC50 (HT-29) of 18.1 µM and an IC50 (PC-3) of 15 µM.

Work on `CC1(C)CC[C@]2(C(=O)O)CC[C@]3(C)C(=CC[C@@H]4[C@@]5(C)CC[C@H](O[C@@H]6O[C@H](CO)[C@@H](O)[C@H](O)[C@H]6N)C(C)(C)[C@@H]5CC[C@]43C)[C@@H]2C1` yielded an IC50 (HL-60) of 2.65 µM, an IC50 (HT-29) of over 30 µM and an IC50 (PC-3) of 25 µM.

`CCCCCCCCCCCCCCCC(=O)N[C@H]1[C@H](O[C@H]2CC[C@]3(C)[C@H]4CC=C5[C@@H]6CC(C)(C)CC[C@]6(C(=O)O)CC[C@@]5(C)[C@]4(C)CC[C@H]3C2(C)C)O[C@H](CO)[C@@H](O)[C@@H]1O` was tested, and the IC50 (HL-60) was over 30 µM, the IC50 (HT-29) was over 30 µM and the IC50 (PC-3) was over 30 µM.

For `CCCCCCCOC(=O)N[C@H]1[C@H](O[C@H]2CC[C@]3(C)[C@H]4CC=C5[C@@H]6CC(C)(C)CC[C@]6(C(=O)O)CC[C@@]5(C)[C@]4(C)CC[C@H]3C2(C)C)O[C@H](CO)[C@@H](O)[C@@H]1O`, the IC50 (HL-60) was 0.76 µM, the IC50 (HT-29) was 21.7 µM and the IC50 (PC-3) was 15.4 µM.

`CCC(=O)N[C@H]1[C@H](O[C@H]2CC[C@]3(C)[C@H]4CC=C5[C@@H]6CC(C)(C)CC[C@]6(C(=O)O)CC[C@@]5(C)[C@]4(C)CC[C@H]3C2(C)C)O[C@H](CO)[C@@H](O)[C@@H]1O` showed an IC50 (HL-60) of 6.83 µM, an IC50 (HT-29) of 16.4 µM and an IC50 (PC-3) of 11.9 µM.

`CCCCCCCCOC(=O)N[C@H]1[C@H](O[C@H]2CC[C@]3(C)[C@H]4CC=C5[C@@H]6CC(C)(C)CC[C@]6(C(=O)O)CC[C@@]5(C)[C@]4(C)CC[C@H]3C2(C)C)O[C@H](CO)[C@@H](O)[C@@H]1O` was tested, and the IC50 (HL-60) was 1.42 µM, the IC50 (HT-29) was 20.3 µM and the IC50 (PC-3) was 15.4 µM.

`CCOC(=O)N[C@H]1[C@H](O[C@H]2CC[C@]3(C)[C@H]4CC=C5[C@@H]6CC(C)(C)CC[C@]6(C(=O)O)CC[C@@]5(C)[C@]4(C)CC[C@H]3C2(C)C)O[C@H](CO)[C@@H](O)[C@@H]1O` gave an IC50 (HL-60) of 12.5 µM, an IC50 (HT-29) of over 30 µM and an IC50 (PC-3) of over 30 µM.

Compound `CCCCCCCCC(=O)N[C@H]1[C@H](O[C@H]2CC[C@]3(C)[C@H]4CC=C5[C@@H]6CC(C)(C)CC[C@]6(C(=O)O)CC[C@@]5(C)[C@]4(C)CC[C@H]3C2(C)C)O[C@H](CO)[C@@H](O)[C@@H]1O` has an IC50 (HL-60) of 1.46 µM, an IC50 (HT-29) of 22.8 µM and an IC50 (PC-3) of 14.7 µM.

`CC(=O)N[C@H]1[C@H](O[C@H]2CC[C@]3(C)[C@H]4CC=C5[C@@H]6CC(C)(C)CC[C@]6(C(=O)O)CC[C@@]5(C)[C@]4(C)CC[C@H]3C2(C)C)O[C@H](CO)[C@@H](O)[C@@H]1O` showed an IC50 (HL-60) of 10.3 µM, an IC50 (HT-29) of over 30 µM and an IC50 (PC-3) of over 30 µM.

In the case of `CC1(C)CC[C@]2(C(=O)O)CC[C@]3(C)C(=CC[C@@H]4[C@@]5(C)CC[C@H](O)C(C)(C)[C@@H]5CC[C@]43C)[C@@H]2C1` [OLEANOLIC_ACID], the IC50 (HL-60) is reported as over 30 µM, the IC50 (HT-29) is reported as over 30 µM and the IC50 (PC-3) is reported as over 30 µM.

Work on `CCCOC(=O)N[C@H]1[C@H](O[C@H]2CC[C@]3(C)[C@H]4CC=C5[C@@H]6CC(C)(C)CC[C@]6(C(=O)O)CC[C@@]5(C)[C@]4(C)CC[C@H]3C2(C)C)O[C@H](CO)[C@@H](O)[C@@H]1O` yielded an IC50 (HL-60) of 21.5 µM, an IC50 (HT-29) of over 30 µM and an IC50 (PC-3) of over 30 µM.

In the case of `CCCCCCCCCCCC(=O)N[C@H]1[C@H](O[C@H]2CC[C@]3(C)[C@H]4CC=C5[C@@H]6CC(C)(C)CC[C@]6(C(=O)O)CC[C@@]5(C)[C@]4(C)CC[C@H]3C2(C)C)O[C@H](CO)[C@@H](O)[C@@H]1O`, the IC50 (HL-60) is reported as 1.57 µM, the IC50 (HT-29) is reported as over 30 µM and the IC50 (PC-3) is reported as 21.4 µM.

For `CCCCCCCC(=O)N[C@H]1[C@H](O[C@H]2CC[C@]3(C)[C@H]4CC=C5[C@@H]6CC(C)(C)CC[C@]6(C(=O)O)CC[C@@]5(C)[C@]4(C)CC[C@H]3C2(C)C)O[C@H](CO)[C@@H](O)[C@@H]1O`, the IC50 (HL-60) was 1.68 µM, the IC50 (HT-29) was 21.9 µM and the IC50 (PC-3) was 19.4 µM.

In the case of `CCCCCCCCNC(=O)N[C@H]1[C@H](O[C@H]2CC[C@]3(C)[C@H]4CC=C5[C@@H]6CC(C)(C)CC[C@]6(C(=O)O)CC[C@@]5(C)[C@]4(C)CC[C@H]3C2(C)C)O[C@H](CO)[C@@H](O)[C@@H]1O`, the IC50 (HL-60) is reported as 2.14 µM, the IC50 (HT-29) is reported as over 30 µM and the IC50 (PC-3) is reported as over 30 µM.
